For orientation: EC50 means the concentration needed to bring the measured effect to its halfway point.

Activity calls are given as the source filed them.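 How the source made its calls: active means EC50 for reversing nicotinamide-shortened yeast lifespan at or below a set limit; inactive means EC50 above that limit.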

The assay has as its system S. cerevisiae DeaD BB579, nicotinamide rescue growth, OD615 48 h. The experiment in a line: BB579 yeast growth restoration under nicotinamide – S. cerevisiae, yeast lifespan extension project, dose response (AID 809). A digest of the protocol:
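System – S. cerevisiae DeaD strain BB579 · Buffer or medium – CSMM-D glucose restrictive medium · Times – culture pre-incubation 4 h, then compound exposure 48 h, both 30 °C · Signal – OD615 absorbance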
As for `CCOC(=O)C1CCN(C(c2cc3ccc(C)c(C)c3[nH]c2=O)c2nnnn2C2CCCCC2)CC1` (stereo not drawn), the EC50 was > 10 µM (inactive).

As to `CCCn1c(SCC(=O)c2ccc3c(c2)NC(=O)CO3)nc2ccccc21`, the EC50 was > 10 µM (inactive).

Turning to `O=C(NC(=S)NNC(=O)c1ccc(Cl)cc1Cl)c1cccnc1`, the EC50 was 9.35 µM.

`CC(C)(C)C(=O)/C(=C/c1cccc([N+](=O)[O-])c1)n1cncn1`: the EC50 was 3.73 µM.

Regarding `Cc1cc(C)nc(SCc2cc(=O)c(OC(=O)c3ccco3)co2)n1`, the EC50 is > 10 µM (inactive).

`CN1C(=O)C(C(=O)Nc2ccccc2F)c2ccccc21` (stereo not drawn): the EC50 was 9.71 µM.

As to `N#CSCC(=O)N1c2ccccc2CCc2ccccc21`, the EC50 was 8.69 µM.

For the compound `COc1cnc(-c2ccccn2)nc1Sc1cccc(Cl)c1`, the EC50 is 4.44 µM.

For the compound `Cc1ccc(C(=O)NNC(=S)NC(=O)c2ccc(Cl)cc2)cc1`, the EC50 is 6.78 µM.

With `COc1ccc(-c2cc(C(F)(F)F)nc(S(C)(=O)=O)n2)cc1OC`, the concentration for a half-maximal effect (EC50) was 8.76 µM.

In the case of `O=C1CC(c2ccc(F)cc2)CC(O)=C1C=NCCN1CCN(C(=O)Nc2ccccc2)CC1` (stereo not drawn), the EC50 was 7.09 µM.

For `Cc1cc(C)cc(CC2CC(=O)N(c3ccc(Cl)cn3)C2=O)c1` (stereo not drawn), the EC50 is > 10 µM (inactive).

Regarding `Cc1ccc(C(=O)C2C(=O)c3ccccc3C2=O)cc1`, the EC50 is 3.68 µM.

As for `COc1ccccc1CNC(=O)C(CCSC)NS(=O)(=O)c1ccc2c(c1)oc(=O)n2C` (stereo not drawn), the EC50 is > 10 µM (inactive).

In the case of `CCOC(=O)CSC1=NC(=O)/C(=C/c2ccc(OC)cc2)S1`, the EC50 was 6.43 µM.

For `CCOc1cc(/C=C\[N+](=O)[O-])ccc1OCC(=O)Nc1ccccc1C`, the EC50 is > 10 µM (inactive).

Consider `C=C(CC)C(=O)c1ccc(OCC(=O)O)c(Cl)c1Cl`, for which the EC50 was 7.07 µM.

Take `CC(=O)N1CCN(CCN=CC2=C(O)CC(c3cccs3)CC2=O)CC1` (stereo not drawn): the EC50 is > 10 µM (inactive).

With `O=c1cc(O)c2c(=O)n(-c3ccccc3)c3c(c2o1)CCCCC3`, the EC50 was 5.16 µM.

Turning to `O=CN(/C=C1\Sc2ccccc2C1=O)Cc1ccccc1`, the EC50 was 5.73 µM.

Consider `O=C1c2ccccc2C(=O)N1OCc1ccccc1`, for which the EC50 was > 10 µM (inactive).

Regarding `Cc1ccc(Oc2nc3ccccc3n3c(C)nnc23)c(C)c1`, the EC50 was > 10 µM (inactive).

Take `Cc1cccc(N2C(=O)/C(=C\c3ccc(OC(F)F)cc3)c3ccccc3C2=O)c1`: the EC50 is > 10 µM (inactive).

For the compound `CCC1C/C(=C\c2cccnc2)C(=O)/C(=C/c2cccnc2)C1` (stereo not drawn), the EC50 is 3.17 µM.

Take `CC1(C)Cc2ccccc2-c2nnc(SCC(=O)Nc3ccc4c(c3)OCO4)n21`: the EC50 was > 10 µM (inactive).

Regarding `C/C(=N\NC(=O)c1ccccc1O)C1C(=O)c2ccccc2C1=O`, the EC50 was < 0.078 µM.

As for `CC1=C(C#N)C2C(/C1=N/O)C2(C)C` (stereo not drawn), the EC50 is > 10 µM (inactive).

As for `Cc1ccc(NC(=O)Nc2nc(-c3ccc(C)s3)cs2)cc1`, the EC50 was > 10 µM (inactive).

With `COC(=O)c1cc(=O)n(-c2ccccc2)c(=Nc2ccccc2)s1`, the EC50 was > 10 µM (inactive).

On to `CNC(=S)NC1CC2CCCC(C1)N2Cc1ccco1` (stereo not drawn), for which the EC50 is > 10 µM (inactive).

Take `COc1ccc(C2CC23N=C(c2ccccc2)OC3=O)cc1` (stereo not drawn): the EC50 is > 10 µM (inactive).

`CN1CCC2(CC1)C(C#N)=C(N)NC(S)=C2C#N`: the EC50 was > 10 µM (inactive).

With `O=C(COc1ccc([N+](=O)[O-])cc1)N(Cc1ccccc1)Cc1ccccc1`, the EC50 is > 10 µM (inactive).

In the case of `CCOC(=O)c1c(C)oc2c1c(C(c1cccnc1)N1CCCCC1)c(O)c1ccccc12` (stereo not drawn), the EC50 is > 10 µM (inactive).

On to `CC(C)C(c1nnnn1Cc1ccccc1)N1CCN(Cc2ccc3c(c2)OCO3)CC1` (stereo not drawn), for which the EC50 is > 10 µM (inactive).

As to `O=C1C(C2=C(O)c3ccccc3C2=O)=Nc2ccccc21`, the EC50 was 1.7 µM.

As to `CC(C)c1ccc2occ(-c3nn[nH]n3)c(=O)c2c1`, the EC50 is 6.44 µM.

On to `O=C(N/N=C/c1cccc(F)c1)c1c(O)c2ccccc2[nH]c1=O`, for which the EC50 was 3.21 µM.

For the origin of these results see PubChem BioAssay AID809 (SRMLSC, 2007).
